From ChEMBL document CHEMBL5154645, “Potent Anti-SARS-CoV-2 Activity by the Natural Product Gallinamide A and Analogues via Inhibition of Cathepsin L” (J Med Chem, 2022)
pEC50, pIC50, pKi: −log10 of the molar value. The source made the active and inactive calls. The rule behind the calls is not given here.

Legend:
[1] = target: T1, Cathepsin B (Homo sapiens, UniProt P07858); assay: Inhibition of human recombinant Cathepsin B assessed remaining activity using Z-FR-AMC as substrate incubated for 30 mins by fluorometric assay
Method in brief: (§1)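 Recombinant human cathepsins: L, B, V and K at 1.11 nM, S at 4.44 nM. Each was preincubated 30 min at 25 °C with 3333 to 0.006 nM compound. Z-FR-AMC was added at 40 μM final. AMC release rate over 0–30 min was compared with DMSO (ex/em 360/460). IC50 from four technical replicates.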

[2] = target: T2, Procathepsin L (Mus musculus, UniProt P06797); assay: Inhibition of mouse Cathepsin L assessed as Apparent inhibition constant using Z-FR-AMC as substrate inubated for 30 mins by fluorometric assay; settings: read-out: Ki(app)
T2 sequence (P06797 whole entry): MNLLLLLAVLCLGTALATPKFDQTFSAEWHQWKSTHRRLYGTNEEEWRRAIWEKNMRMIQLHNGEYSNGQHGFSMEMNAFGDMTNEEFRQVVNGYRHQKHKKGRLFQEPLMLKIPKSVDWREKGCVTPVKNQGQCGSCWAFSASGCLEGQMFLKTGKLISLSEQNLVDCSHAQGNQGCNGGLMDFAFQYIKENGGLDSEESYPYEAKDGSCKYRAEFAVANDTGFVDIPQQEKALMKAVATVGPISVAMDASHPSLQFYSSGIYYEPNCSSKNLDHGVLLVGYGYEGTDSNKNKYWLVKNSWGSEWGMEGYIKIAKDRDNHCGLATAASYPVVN
Method in brief: (§2)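 Human CatL, human CatB or mouse CatL at 1 nM, at 25 °C in pH 5.5 Na acetate/DTT/EDTA/NaCl buffer. Reactions held 40 μM Z-FR-AMC and 555.56 to 0.01 nM compound, in quadruplicate. Product formation was measured at 6 min intervals for 1 h and normalized to DMSO wells. kobs came from inactivation curves. kinact and KIapp were obtained by nonlinear regression of kobs = kinact[I]/(KIapp + [I]); their ratio was then calculated.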

[3] = tested on: SARS-CoV-2; assay: Antiviral activity against SARS-CoV-2 infected in African green monkey Vero E6 cells assessed as inhibition of viral infection pre incubated for 30 minutes followed by viral infection and measured after 72 hrs by Nucblue dye based fluorometric analysis; assay type: functional, organism-based; settings: Severe acute respiratory syndrome coronavirus 2, Vero C1008
[4] = target: T1, Cathepsin B; assay: Inhibition of human recombinant Cathepsin B assessed as Apparent inhibition constant using Z-FR-AMC as substrate inubated for 30 mins by fluorometric assay; settings: read-out: Ki(app); method in brief: as §2
[5] = target: T3, Procathepsin L (Homo sapiens, UniProt P07711); assay: Inhibition of human recombinant Cathepsin L assessed as ratio of Kinact/Kiapp using Z-FR-AMC as substrate inubated for 30 mins by fluorometric assay
Target sequence in this assay (P07711 114-333 limits assumed): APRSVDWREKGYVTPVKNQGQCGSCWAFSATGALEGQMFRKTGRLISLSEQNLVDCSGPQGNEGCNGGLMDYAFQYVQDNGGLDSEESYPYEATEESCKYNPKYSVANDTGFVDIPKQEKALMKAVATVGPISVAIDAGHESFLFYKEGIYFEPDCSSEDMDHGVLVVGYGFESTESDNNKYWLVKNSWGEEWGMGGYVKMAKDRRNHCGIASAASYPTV

[6] = target: T4, Procathepsin L (Mus musculus) (UniProt P06797); assay: Inhibition of mouse Cathepsin L assessed as Kinact using Z-FR-AMC as substrate inubated for 30 mins by fluorometric assay; method in brief: as §2
T4 sequence (whole entry): T2 sequence (P06797 whole entry)

[7] = target: T3, Procathepsin L; assay: Inhibition of human recombinant Cathepsin L assessed as Kinact using Z-FR-AMC as substrate inubated for 30 mins by fluorometric assay; method in brief: as §2
Target sequence in this assay (P07711 114-333 limits assumed): as above

[8] = target: Cathepsin S (Homo sapiens, UniProt P25774); assay: Inhibition of human recombinant Cathepsin S assessed remaining activity using Z-FR-AMC as substrate incubated for 30 mins by fluorometric assay; method in brief: as §1
[9] = tested on: Vero C1008; assay: Cytotoxicity against cells African green monkey Vero E6 cells incubated for 24 to 72 hrs by alamar blue assay; assay type: toxicity, cell-based; settings: chlorocebus sabaeus, time 24-72 hrs
Method in brief: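 VeroE6 cells in DMEM with 10% FCS were seeded at 5 × 10^4 per well. After adherence, cells were given varying compound concentrations for 24 or 72 h at 37 °C, 5% CO2. Alamar Blue HS was added for a further 2–4 h. Viability was read as fluorescence at ex/em 560/590 nm.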

[10] = target: T5, Cathepsin K (Homo sapiens, UniProt P43235); assay: Inhibition of human recombinant Cathepsin K assessed remaining activity using Z-FR-AMC as substrate incubated for 30 mins by fluorometric assay; method in brief: as §1
T5 sequence (P43235 whole entry): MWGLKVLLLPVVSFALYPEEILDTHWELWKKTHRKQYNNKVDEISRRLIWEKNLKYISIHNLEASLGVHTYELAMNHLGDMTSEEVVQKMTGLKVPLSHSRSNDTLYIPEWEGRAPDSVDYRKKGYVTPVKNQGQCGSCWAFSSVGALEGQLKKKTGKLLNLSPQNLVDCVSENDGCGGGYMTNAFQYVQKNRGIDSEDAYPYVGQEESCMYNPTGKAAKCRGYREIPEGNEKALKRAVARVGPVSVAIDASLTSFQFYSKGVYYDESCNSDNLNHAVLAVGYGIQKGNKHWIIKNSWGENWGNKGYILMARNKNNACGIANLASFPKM

[11] = target: T6, Cathepsin L2 (Homo sapiens, UniProt O60911); assay: Inhibition of human recombinant Cathepsin V assessed remaining activity using Z-FR-AMC as substrate incubated for 30 mins by fluorometric assay; method in brief: as §1
T6 sequence (O60911 whole entry): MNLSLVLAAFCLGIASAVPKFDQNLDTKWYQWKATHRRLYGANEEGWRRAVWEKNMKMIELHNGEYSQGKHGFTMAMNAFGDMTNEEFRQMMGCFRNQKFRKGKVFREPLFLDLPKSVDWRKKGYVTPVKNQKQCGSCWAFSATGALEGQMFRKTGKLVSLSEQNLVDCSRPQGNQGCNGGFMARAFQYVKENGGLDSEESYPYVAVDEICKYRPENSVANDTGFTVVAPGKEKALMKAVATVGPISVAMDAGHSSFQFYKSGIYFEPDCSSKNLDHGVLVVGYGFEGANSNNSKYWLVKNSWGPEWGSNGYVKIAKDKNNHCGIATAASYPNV

[12] = target: T4, Procathepsin L (Mus musculus); assay: Inhibition of mouse Cathepsin L assessed as ratio of Kinact/Kiapp using Z-FR-AMC as substrate inubated for 30 mins by fluorometric assay; method in brief: as §2
[13] = target: T3, Procathepsin L; assay: Inhibition of human recombinant Cathepsin L assessed as Apparent inhibition constant using Z-FR-AMC as substrate […] by fluorometric assay; settings: read-out: Ki(app)
Target sequence in this assay (P07711 whole entry): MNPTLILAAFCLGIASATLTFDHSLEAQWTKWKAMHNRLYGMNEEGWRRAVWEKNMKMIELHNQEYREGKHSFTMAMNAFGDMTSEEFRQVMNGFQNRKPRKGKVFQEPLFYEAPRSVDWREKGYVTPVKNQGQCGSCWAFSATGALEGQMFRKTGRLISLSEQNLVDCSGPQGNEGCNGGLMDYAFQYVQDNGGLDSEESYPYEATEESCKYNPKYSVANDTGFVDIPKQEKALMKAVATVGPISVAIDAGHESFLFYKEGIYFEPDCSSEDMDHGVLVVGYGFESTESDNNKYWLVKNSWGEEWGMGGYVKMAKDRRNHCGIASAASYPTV

[14] = target: T1, Cathepsin B; assay: Inhibition of human recombinant Cathepsin B assessed as ratio of Kinact/Kiapp using Z-FR-AMC as substrate inubated for 30 mins by fluorometric assay; method in brief: as §2
[15] = target: T1, Cathepsin B; assay: Inhibition of human recombinant Cathepsin B assessed as Kinact using Z-FR-AMC as substrate inubated for 30 mins by fluorometric assay
[16] = target: T1, Cathepsin B; assay: Inhibition of recombinant human Cathepsin B in African green monkey Vero E6 using Z-Phe-Arg-AMC as substrate for 30 mins by fluorometric assay; assay type: cell-based
Method in brief: (§3)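 VeroE6 or A549 cells were lysed by sonication in 50 mM MES pH 6.0 with AEBSF, pepstatin A, EDTA and DTT; protein was quantified by BCA. An equal volume of 50 μM Z-Phe-Arg-AMC was then added. Activity was normalized to 0.2% DMSO wells.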

[17] = tested on: SARS-CoV-2; assay: Synergistic antiviral activity against SARS-CoV-2 infected in human HEK293 cells expressing TMPRSS2 as inhibition of viral entry in presence of Na-famostat mesylate; assay type: functional, organism-based; settings: Severe acute respiratory syndrome coronavirus 2
[18] = tested on: SARS-CoV-2; assay: Antiviral activity against SARS-CoV-2 infected in human HEK293 cells expressing TMPRSS2 as inhibition of viral entry; assay type: functional, organism-based; settings: Severe acute respiratory syndrome coronavirus 2
[19] = tested on: SARS-CoV-2; assay: Antiviral activity against SARS-CoV-2 infected in human MRC5 cells expressing ACE2/TMPRSS2 assessed as inhibition of viral entry at 32 uM; assay type: functional, organism-based; settings: Severe acute respiratory syndrome coronavirus 2
[20] = tested on: SARS-CoV-2; assay: Antiviral activity against SARS-CoV-2 infected in African green monkey Vero E6 cells assessed as inhibition of viral entry at 0.5 uM pretreated for 30 mins with cells followed by viral infection and measured after 24 hrs post infection by Alexa Fluor 488 and Hoechst dye based fluorescence microscopy; assay type: functional, organism-based; settings: Severe acute respiratory syndrome coronavirus 2
[21] = target: T3, Procathepsin L; assay: Binding affinity to Cathepsin L in African green monkey VeroE6 cell lysates assessed as covalent adducts by quantitative mass spectrometry; assay type: subcellular; settings: Vero E6
Method in brief: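 VeroE6 cells at 80–90% confluence were treated with 10 μM compound for 1 h in triplicate, washed with DPBS, and lysed in 4% sodium deoxycholate buffer. Lysates were digested to peptides and analysed by nanoflow LC-MS/MS. Covalent CatL adducts were identified by targeted MS/MS at 1% FDR.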
Target sequence in this assay (P07711 114-333 limits assumed): as the sequence (P07711 114-333 limits assumed) above

[22] = target: T1, Cathepsin B; assay: Inhibition of recombinant human Cathepsin B expressed in huamn A549 using Z-Phe-Arg-AMC as substrate incubated for 30 mins by fluorometric assay; method in brief: as §3
[23] = target: T3, Procathepsin L; assay: Inhibition of recombinant human Cathepsin L in African green monkey Vero E6 at 20 uM using Z-Phe-Arg-AMC as substrate for 30 mins by fluorometric assay; assay type: cell-based; method in brief: as §3
Target sequence in this assay (P07711 114-333 limits assumed): as above

[24] = tested on: SARS-CoV-2; assay: Antiviral activity against SARS-CoV-2 infected in Vero E6 cells assessed as inhibition of viral entry at 0.5 uM and measured after 24 hrs post infection by Alexa Fluor 488 and Hoechst dye based fluorescence microscopy; assay type: functional, organism-based; settings: Severe acute respiratory syndrome coronavirus 2
[25] = tested on: SARS-CoV-2; assay: Anti viral activity against SARS-CoV-2 infected in African green monkey veroE6 assessed as reduction in viral load; assay type: functional, Severe acute respiratory syndrome coronavirus 2, Vero E6
[26] = target: T3, Procathepsin L; assay: Inhibition of human recombinant Cathepsin L assessed enzyme activity using Z-FR-AMC as substrate at 416 nM incubated for 30 mins by fluorometric assay
Method in brief: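 Recombinant human CatL at 50 pM was incubated with 416 nM compound for […] at 25 °C in 50 mM Na acetate pH 5.5, 5 mM DTT, 0.01% BSA, 1 mM EDTA. An equal volume of 5 μM Z-FR-AMC was then added. Fluorescence was read at 360/460 nm in triplicate wells and normalized to DMSO vehicle wells.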
Target sequence in this assay (P07711 114-333 limits assumed): as above

Sequence of Cathepsin S (P25774 whole entry): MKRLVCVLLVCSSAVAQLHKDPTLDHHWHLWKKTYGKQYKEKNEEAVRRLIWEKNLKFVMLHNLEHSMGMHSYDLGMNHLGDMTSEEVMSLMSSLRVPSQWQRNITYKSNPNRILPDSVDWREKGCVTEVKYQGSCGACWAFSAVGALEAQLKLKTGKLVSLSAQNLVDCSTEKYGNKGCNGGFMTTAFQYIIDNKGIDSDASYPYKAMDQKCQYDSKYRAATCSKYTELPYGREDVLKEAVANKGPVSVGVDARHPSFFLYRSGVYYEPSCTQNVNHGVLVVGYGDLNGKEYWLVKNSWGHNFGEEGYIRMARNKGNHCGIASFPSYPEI

| Compound | pIC50 [1] | pKi [2] | pEC50 [3] | pKi [4] | Ratio [5] | Kinact [6] | Kinact [7] | pIC50 [8] | CC50 [9] | pIC50 [10] | pIC50 [11] | Ratio [12] | pKi [13] | Ratio [14] | Kinact [15] | Activity [19] | also measured |
| --- | --- | --- | --- | --- | --- | --- | --- | --- | --- | --- | --- | --- | --- | --- | --- | --- | --- |
| COC1=CC(=O)N(C(=O)/C=C/[C@H](CCc2ccccc2)NC(=O)[C@H](CC(C)C)NC(=O)[C@H](CC(C)C)NC(=O)[C@H](C(C)C)N(C)C)[C@H]1Cc1c[nH]c2ccccc12 | 9.83 | 8.38 | 6.04 | 6.62 | 8.35 10^5/s/M | 9.6 10^-3/s | 9.85 10^-3/s | 9.65 | > 100000 nM | 8.82 | 6.38 | 2.31 10^6/s/M | 7.93 | 7.94 10^3/s/M | 1.89 10^-3/s | – | – |
| COC1=CC(=O)N(C(=O)/C=C/[C@H](C)NC(=O)[C@H](CC(C)C)NC(=O)[C@H](CC2CCCCC2)NC(=O)C2CCN(C)CC2)[C@H]1Cc1c[nH]c2ccccc12 | 9.56 | 7.53 | 5.22 | 6.06 | 1.93 10^5/s/M | 8.56 10^-3/s | 3.47 10^-3/s | 9.52 | > 100000 nM | 9.21 | 7.69 | 2.92 10^5/s/M | 7.74 | 2.43 10^4/s/M | 2.09 10^-2/s | – | – |
| CC[C@H](C)[C@@H](C(=O)O[C@@H](CC(C)C)C(=O)N[C@@H](CC(C)C)C(=O)N[C@@H](C)/C=C/C(=O)N1C(=O)C=C(OC)[C@@H]1C)N(C)C [GALLINAMIDE A] | 8.13 | 8.28 | 7.55 | 6.93 | – | 5.69 10^-3/s | 4.75 10^-3/s | 9.44 | > 100000 nM | 7.10 | 6.16 | 1.07 10^6/s/M | 8.10 | – | 6.27 10^-4/s | Active | inhibition [16]: Active; Activity [17]: Active; Activity [18]: Active; Activity [20]: Active; Activity [21]: Active; inhibition [22]: Active; inhibition [23]: Active; Activity [24]: Active; IC90 [25]: 88 nM |
| COC1=CC(=O)N(C(=O)/C=C/[C@H](C)NC(=O)[C@H](CC(C)C)NC(=O)[C@H](CC(C)C)NC(=O)C2CCN(C)CC2)[C@H]1Cc1c[nH]c2ccccc12 | 9.38 | 8.40 | < 5.30 | 6.07 | 2.9 10^5/s/M | 3.19 10^-3/s | 8.34 10^-3/s | 10.83 | > 100000 nM | 7.75 | 7.20 | 8.06 10^5/s/M | – | 1.99 10^4/s/M | 1.7 10^-2/s | – | – |
| COC1=CC(=O)N(C(=O)/C=C/[C@H](C)NC(=O)[C@H](CC(C)C)NC(=O)[C@H](Cc2ccccc2)NC(=O)[C@H](CC(C)C)N(C)C)[C@H]1Cc1c[nH]c2ccccc12 | – | – | – | – | – | – | – | – | – | – | – | – | – | – | – | – | inhibition [26]: 90% |
| COC1=CC(=O)N(C(=O)/C=C/[C@H](C)NC(=O)[C@H](CCc2ccccc2)NC(=O)[C@H](CC2CCCCC2)NC(=O)[C@H](C(C)C)N(C)C)[C@H]1Cc1c[nH]c2ccccc12 | 7.32 | 7.78 | 6.77 | 6.46 | 1.89 10^5/s/M | 2.24 10^-3/s | 5.87 10^-3/s | 7.22 | > 100000 nM | 6.66 | 6.73 | 1.36 10^5/s/M | – | 9.65 10^3/s/M | 3.35 10^-3/s | Active | – |
